Assay results reported in ChEMBL document CHEMBL2062488, “Exploration of diverse hinge-binding scaffolds for selective Aurora kinase inhibitors” (Bioorg Med Chem Lett, 2012).

Tests used:
[1] = biological target: T1, Aurora kinase A (Homo sapiens, UniProt O14965); test: Inhibition of Aurora A kinase by HTRF analysis in presence of 1 mM ATP
T1 sequence (O14965 whole entry): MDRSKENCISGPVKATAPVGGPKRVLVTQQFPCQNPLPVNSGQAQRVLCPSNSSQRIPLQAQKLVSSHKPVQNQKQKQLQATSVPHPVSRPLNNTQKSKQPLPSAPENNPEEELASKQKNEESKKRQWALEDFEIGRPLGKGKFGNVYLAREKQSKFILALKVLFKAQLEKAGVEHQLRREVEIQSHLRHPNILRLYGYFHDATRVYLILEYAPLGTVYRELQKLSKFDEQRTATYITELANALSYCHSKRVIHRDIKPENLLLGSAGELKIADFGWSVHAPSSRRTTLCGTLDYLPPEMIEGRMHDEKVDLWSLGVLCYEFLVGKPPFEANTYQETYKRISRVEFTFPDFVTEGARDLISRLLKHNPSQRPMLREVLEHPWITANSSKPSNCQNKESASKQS

[2] = biological target: T2, Aurora kinase B (Homo sapiens, UniProt Q96GD4); test: Inhibition of Aurora B kinase by HTRF analysis in presence of 1 mM ATP
T2 sequence (Q96GD4 whole entry): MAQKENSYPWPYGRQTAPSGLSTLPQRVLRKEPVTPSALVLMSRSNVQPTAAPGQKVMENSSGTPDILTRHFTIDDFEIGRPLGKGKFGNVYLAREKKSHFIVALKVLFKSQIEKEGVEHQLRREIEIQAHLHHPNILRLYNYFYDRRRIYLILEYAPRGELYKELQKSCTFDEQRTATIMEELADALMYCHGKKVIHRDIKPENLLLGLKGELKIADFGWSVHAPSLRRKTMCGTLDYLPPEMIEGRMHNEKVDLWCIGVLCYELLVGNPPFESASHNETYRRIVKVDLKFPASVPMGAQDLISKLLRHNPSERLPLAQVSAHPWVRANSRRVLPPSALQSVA

[3] = organism: Homo sapiens; test: Selectivity ratio of IC50 for Aurora A kinase to IC50 for Aurora B kinase
[4] = system: NCI-H1299; test: Cell cycle arrest in human NCI-H1299 assessed as induction of polyploidy after 48 hrs by Hoechst staining-based fluorescence microscopic analysis; type: functional; conditions: NCI-H1299, 48 h
In short: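 NCI-H1299 cells seeded at 4 K/well and left overnight to adhere. Compounds at varying concentrations added in duplicate wells, RPMI 1640 with 10% fetal calf serum, 37 °C for 48 h. Cells fixed in 3% formalin for 1 h, Hoechst-stained and imaged by high-content fluorescence microscopy (360/460 nm) for nuclear area. Polyploid (≥4N) cells had nuclear area >750. EC15 is the concentration giving 15% polyploid cells, from least-squares fit of log dose-response.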

[5] = system: Mus musculus; test: Inhibition of histone 3 phosphorylation in leukemia xenografted mouse model at 50 mg/kg, ip measured after 4 hrs; type: functional; conditions: route intraperitoneal
In short: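 Leukemia-engrafted mouse model dosed 50 mpk IP. Histone H3 phosphorylation was measured 4 h after the dose as percent inhibition.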

[6] = Clearance in mouse at 3 mg/kg, iv; type: ADME, organism-based; set-up: dose 3 mg/kg, route intravenous; conditions: in vivo
[7] = Volume of distribution in mouse at 3 mg/kg, iv; type: ADME, organism-based; set-up: dose 3 mg/kg, route intravenous; conditions: in vivo
[8] = system: Mus musculus; test: AUC in mouse at 10 mg/kg, po; type: ADME, organism-based, Plasma; set-up: dose 10 mg/kg, route oral; conditions: in vivo
In short: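 Pyrrolotriazines were given by oral cassette dosing at 10 mpk, with several compounds in one cassette. Oral exposure is reported as AUC.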

[9] = Oral bioavailability in mouse at 10 mg/kg; type: ADME, organism-based; conditions: in vivo
[10] = Distribution half life in mouse at 3 mg/kg, iv; type: ADME, organism-based; set-up: dose 3 mg/kg, route intravenous; conditions: in vivo, read-out: alphat1/2 (converted)
[11] = biological target: T3, Calcium/calmodulin-dependent protein kinase type IV (Homo sapiens, UniProt Q16566); test: Inhibition of Camk4 in presence of 10 uM ATP
T3 sequence (Q16566 whole entry): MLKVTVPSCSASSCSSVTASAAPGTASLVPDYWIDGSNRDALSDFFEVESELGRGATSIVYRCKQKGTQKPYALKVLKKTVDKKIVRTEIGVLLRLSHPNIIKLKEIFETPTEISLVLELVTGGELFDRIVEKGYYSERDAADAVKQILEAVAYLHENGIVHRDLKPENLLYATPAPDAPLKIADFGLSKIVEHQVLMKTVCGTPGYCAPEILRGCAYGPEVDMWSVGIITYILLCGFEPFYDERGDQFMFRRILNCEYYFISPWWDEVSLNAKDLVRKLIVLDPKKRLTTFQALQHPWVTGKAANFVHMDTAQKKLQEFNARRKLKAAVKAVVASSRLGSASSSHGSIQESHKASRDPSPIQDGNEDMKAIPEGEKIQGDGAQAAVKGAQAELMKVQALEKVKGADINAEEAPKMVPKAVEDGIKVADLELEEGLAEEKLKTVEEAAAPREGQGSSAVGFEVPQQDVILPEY

[12] = biological target: Activin receptor type-1-like (Homo sapiens, UniProt P37023); test: Inhibition of Alk1 in presence of 10 uM ATP
Sequence of Activin receptor type-1-like (P37023 whole entry): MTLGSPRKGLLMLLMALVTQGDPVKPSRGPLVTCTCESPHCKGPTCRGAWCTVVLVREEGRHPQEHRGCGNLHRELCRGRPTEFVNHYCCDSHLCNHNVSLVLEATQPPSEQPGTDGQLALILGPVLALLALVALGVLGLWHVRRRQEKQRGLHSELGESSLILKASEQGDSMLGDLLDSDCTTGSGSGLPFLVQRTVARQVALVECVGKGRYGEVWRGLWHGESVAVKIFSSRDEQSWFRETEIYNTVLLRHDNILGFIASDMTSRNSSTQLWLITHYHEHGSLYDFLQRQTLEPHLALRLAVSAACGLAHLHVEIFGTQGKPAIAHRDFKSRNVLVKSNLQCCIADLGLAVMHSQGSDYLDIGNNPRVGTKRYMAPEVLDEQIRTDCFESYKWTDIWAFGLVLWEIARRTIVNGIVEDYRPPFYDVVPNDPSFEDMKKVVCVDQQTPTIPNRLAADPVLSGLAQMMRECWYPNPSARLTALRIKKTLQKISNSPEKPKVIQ

[13] = biological target: T2, Aurora kinase B; test: Inhibition of Aurora B kinase in presence of 10 uM ATP
[14] = biological target: T1, Aurora kinase A; test: Inhibition of Aurora A kinase in presence of 10 uM ATP
[15] = biological target: T4, Serine/threonine-protein kinase PLK4 (Homo sapiens, UniProt O00444); test: Inhibition of Plk4 in presence of 10 uM ATP
T4 sequence (O00444 whole entry): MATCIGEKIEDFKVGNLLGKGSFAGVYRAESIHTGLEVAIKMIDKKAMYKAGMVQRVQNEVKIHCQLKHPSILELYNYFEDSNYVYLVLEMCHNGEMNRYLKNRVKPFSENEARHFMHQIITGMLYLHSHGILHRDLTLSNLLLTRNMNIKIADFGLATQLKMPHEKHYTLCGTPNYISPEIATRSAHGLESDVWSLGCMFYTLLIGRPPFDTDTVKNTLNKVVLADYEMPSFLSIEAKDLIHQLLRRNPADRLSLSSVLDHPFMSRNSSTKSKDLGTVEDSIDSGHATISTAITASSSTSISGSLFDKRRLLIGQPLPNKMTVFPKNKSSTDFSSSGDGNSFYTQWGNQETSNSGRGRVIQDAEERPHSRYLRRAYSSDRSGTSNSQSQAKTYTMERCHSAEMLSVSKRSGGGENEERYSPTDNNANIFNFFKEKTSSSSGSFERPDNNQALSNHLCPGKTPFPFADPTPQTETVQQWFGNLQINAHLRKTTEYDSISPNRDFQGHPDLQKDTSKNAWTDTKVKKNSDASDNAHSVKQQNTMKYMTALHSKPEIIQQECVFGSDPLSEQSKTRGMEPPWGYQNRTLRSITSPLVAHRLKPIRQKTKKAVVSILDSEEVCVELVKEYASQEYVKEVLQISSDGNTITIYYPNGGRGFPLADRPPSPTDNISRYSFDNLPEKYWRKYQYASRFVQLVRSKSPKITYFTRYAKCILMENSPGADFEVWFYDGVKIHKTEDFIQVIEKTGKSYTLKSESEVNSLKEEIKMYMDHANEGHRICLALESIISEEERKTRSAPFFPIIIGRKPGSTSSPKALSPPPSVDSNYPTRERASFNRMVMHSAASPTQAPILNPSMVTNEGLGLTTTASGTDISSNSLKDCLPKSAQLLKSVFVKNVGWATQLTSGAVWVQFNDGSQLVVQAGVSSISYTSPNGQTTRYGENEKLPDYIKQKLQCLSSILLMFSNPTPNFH

Row | SMILES | IC50 [1] [nM] | IC50 [2] [nM] | Ratio IC50 [3] | EC15 [4] [nM] | further results
1 | Nc1noc2cccc(C(=O)Nc3ccc(NC(=O)Nc4ccc(F)cc4)cc3)c12 | > 12500 | 480 | > 26 | – | –
2 | Nc1noc2cccc(C(=O)Nc3cccc(CNC(=O)Nc4ccc(F)c(F)c4)c3)c12 | 4780 | 7 | 696 | 15 | inhibition in vivo at 50 mg/kg [5]: 87%; clearance [6]: 6.5 mL/min/kg; Vd [7]: 0.96 L/kg; AUC [8]: 8 uM.hr/ml; bioavailability [9]: 31%; half-life [10]: 1.7 h
3 | Nc1noc2cccc(C(=O)Nc3cccc(CNC(=O)Nc4ccccc4F)c3)c12 | > 12500 | 55 | > 227 | 124 | –
4 | Nc1ncnn2ccc(C(=O)Nc3ccc(NC(=O)NC4CCCC4)cc3)c12 | – | – | – | 15 | –
5 | Cn1nc(N)c2c(C(=O)Nc3cccc(CNC(=O)Nc4ccc(C(F)(F)F)cc4)c3)cccc21 | 12500 | 172 | 73 | – | –
6 | Nc1noc2cccc(C(=O)Nc3ccc(NC(=O)Nc4ccc(Cl)cc4)cc3)c12 | > 12500 | 140 | > 89 | – | –
7 | Nc1noc2cccc(C(=O)Nc3cccc(CNC(=O)Nc4ccc(F)cc4)c3)c12 | – | – | – | 30 | –
8 | Nc1noc2cccc(C(=O)Nc3cccc(CC(=O)Nc4cccc(F)c4)c3)c12 | > 12500 | 450 | – | – | –
9 | Nc1noc2cccc(C(=O)Nc3cccc(CNC(=O)Nc4cccc(F)c4)c3)c12 | 3180 | 59 | 54 | 3 | clearance [6]: 8.83 mL/min/kg; Vd [7]: 0.54 L/kg; AUC [8]: 5 uM.hr/ml; bioavailability [9]: 28%; half-life [10]: 0.7 h
10 | Nc1ncnn2ccc(C(=O)Nc3cccc(CNC(=O)Nc4cccc(Cl)c4)c3)c12 | – | – | – | 2 | –
11 | Nc1ncnn2ccc(C(=O)Nc3ccc(NC(=O)Nc4ccsc4)cc3)c12 | – | – | – | 6 | –
12 | Nc1ncnn2ccc(C(=O)Nc3cccc(CNC(=O)Nc4cccc(F)c4)c3)c12 | – | – | – | 2 | –
13 | Nc1nsc2cccc(C(=O)Nc3cccc(CNC(=O)Nc4ccc(F)c(F)c4)c3)c12 | 12500 | 36 | 347 | 21 | –
14 | Nc1ncnn2ccc(C(=O)Nc3cccc(CNC(=O)Nc4ccc(Cl)cc4)c3)c12 | – | – | – | 1 | –
15 | Nc1n[nH]c2cccc(C(=O)Nc3cccc(CNC(=O)Nc4cccc(F)c4)c3)c12 | – | – | – | 111 | –
16 | Nc1nsc2cccc(C(=O)Nc3cccc(CNC(=O)Nc4cccc(F)c4)c3)c12 | – | – | – | 18 | –
17 | Nc1noc2cccc(C(=O)Nc3cccc(CNC(=O)Cc4cccc(F)c4)c3)c12 | > 12500 | > 12500 | – | – | –
18 | Nc1nsc2cccc(C(=O)Nc3cccc(CNC(=O)Nc4ccc(C(F)(F)F)cc4)c3)c12 | – | – | – | 18 | –
19 | Nc1ncnn2ccc(C(=O)Nc3cccc(CNC(=O)Nc4ccc(C(F)(F)F)cc4)c3)c12 | – | – | – | 6 | –
20 | Nc1noc2cccc(C(=O)Nc3cccc(CNC(=O)Nc4ccc(Cl)cc4)c3)c12 | – | – | – | 12 | –
21 | Cc1ccc(NC(=O)NCc2cccc(NC(=O)c3ccn4ncnc(N)c34)c2)cc1 | – | – | – | 1 | –
22 | Cc1ccc(NC(=O)NCc2cccc(NC(=O)c3cccc4onc(N)c34)c2)cc1 | – | – | – | 1 | –
23 | Nc1noc2cccc(C(=O)Nc3cccc(CNC(=O)Nc4ccccc4)c3)c12 | 3790 | 18 | 210 | 47 | –
24 | Nc1ncnn2ccc(C(=O)Nc3ccc(NC(=O)Nc4ccc(F)cc4)cc3)c12 | 88 | 36 | 2.4 | 16 | –
25 | Nc1ncnn2ccc(C(=O)Nc3ccc(NC(=O)Nc4cccc(F)c4)cc3)c12 | – | 9 | – | 3 | IC50 [11]: > 10000 nM; IC50 [12]: > 10000 nM; IC50 [13]: < 3 nM; IC50 [14]: < 3 nM; IC50 [15]: < 3 nM
26 | Nc1n[nH]c2cccc(C(=O)Nc3cccc(CNC(=O)Nc4ccc(F)c(F)c4)c3)c12 | – | – | – | 143 | –
27 | Nc1noc2cccc(C(=O)Nc3cccc(CNC(=O)Nc4ccc(C(F)(F)F)cc4)c3)c12 | – | – | – | 13 | clearance [6]: 2.17 mL/min/kg; Vd [7]: 0.23 L/kg; AUC [8]: 61 uM.hr/ml; bioavailability [9]: 77%; half-life [10]: 1.3 h
28 | Cc1cccc(NC(=O)Nc2ccc(NC(=O)c3ccn4ncnc(N)c34)cc2)c1 | – | – | – | 9 | –
